Laboratory results reported in ChEMBL document CHEMBL1687796, “Synthesis and spectrum of the neoglycoside ACHN-490” (2010).
≈ marks a conversion by molar mass, not a printed value. Each block holds one compound with its values, some of them ahead of it.

Columns and labels:
Serratia sp. = assay: Antibacterial activity against Serratia spp. by broth microdilution method; format: functional; details: Serratia sp. (in: enterobacteria)
How it was run: (§1)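 MICs were determined by CLSI broth microdilution against clinical isolate panels that included aminoglycoside-resistant isolates. […] MIC90 was derived per group and not calculated when n was <10. Imipenem, ceftobiprole, ciprofloxacin and tigecycline MICs were also determined for the resistant isolates.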

Acinetobacter sp. = assay: Antibacterial activity against Acinetobacter spp. by broth microdilution method; format: functional; how it was run: as §1
[1] = Antibacterial activity against indole positive Proteae by broth microdilution method; format: functional; how it was run: as §1
Klebsiella sp. = assay: Antibacterial activity against Klebsiella spp. by broth microdilution method; format: functional; how it was run: as §1
Proteus mirabilis = assay: Antibacterial activity against Proteus mirabilis by broth microdilution method; format: functional; how it was run: as §1
Escherichia coli [2] = assay: Antibacterial activity against Escherichia coli by broth microdilution method; format: functional; how it was run: as §1
Citrobacter = assay: Antibacterial activity against Citrobacter spp. by broth microdilution method; format: functional; how it was run: as §1
Enterobacter sp. = assay: Antibacterial activity against Enterobacter spp. by broth microdilution method; format: functional; how it was run: as §1
Pseudomonas aeruginosa [3] = assay: Antibacterial activity against Pseudomonas aeruginosa by broth microdilution method; format: functional; how it was run: as §1
Staphylococcus aureus [4] = assay: microbe, parasite or virus in culture; details: ATCC 29213
Escherichia coli [5] = assay: Antibacterial activity against aminoglycoside-resistant Escherichia coli expressing APH(3')-1b by broth microdilution method
Pseudomonas aeruginosa [6] = assay: Antibacterial activity against Pseudomonas aeruginosa ATCC 27853 by broth microdilution method; format: functional
Escherichia coli [7] = assay: Antibacterial activity against aminoglycoside-resistant Escherichia coli expressing ANT(2'')-1 by broth microdilution method; format: functional
How it was run: (§2)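 Clinical aminoglycoside-resistant isolates were each carrying a single aminoglycoside-modifying enzyme. […] MICs were determined by CLSI broth microdilution.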

Escherichia coli [8] = assay: Antibacterial activity against aminoglycoside-resistant Escherichia coli expressing AAC(3)-IVa by broth microdilution method
Staphylococcus aureus [9] = assay: microbe, parasite or virus in culture
Acinetobacter = assay: Antibacterial activity against aminoglycoside-resistant Acinetobacter spp. expressing APH(3')-6 by broth microdilution method; format: functional; how it was run: as §2
Pseudomonas aeruginosa [10] = assay: Antibacterial activity against Pseudomonas aeruginosa expressing mexXY operon by broth microdilution method; format: functional
How it was run: (§3)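 MICs were measured by broth microdilution following CLSI guidance. The strains formed a 25-strain screening panel with diverse aminoglycoside resistance mechanisms. The panel included Gram-negative and S. aureus strains carrying key aminoglycoside-modifying enzymes, strains with altered permeability or efflux, and an armA ribosomal methyltransferase strain.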

Pseudomonas aeruginosa [11] = assay: Antibacterial activity against efflux pump deficient Pseudomonas aeruginosa by broth microdilution method; format: functional
Staphylococcus aureus [12] = assay: microbe, parasite or virus in culture; remark: listed apart in the source
Acinetobacter baumannii [13] = assay: Antibacterial activity against aminoglycoside-susceptible Acinetobacter baumannii by broth microdilution method; format: functional
Providencia stuartii = assay: Antibacterial activity against aminoglycoside-resistant Providencia stuartii expressing AAC(2')-1 by broth microdilution method
Escherichia coli [14] = assay: Antibacterial activity against aminoglycoside-resistant Escherichia coli expressing AAC(3)-2 by broth microdilution method
Pseudomonas aeruginosa [15] = assay: Antibacterial activity against Pseudomonas aeruginosa expressing AAC(3)-1 by broth microdilution method; format: functional
Pseudomonas aeruginosa [16] = assay: Antibacterial activity against Pseudomonas aeruginosa expressing AAC(6')-2 by broth microdilution method; format: functional
Escherichia coli [17] = assay: Antibacterial activity against aminoglycoside-resistant Escherichia coli expressing AAC(6')-1 by broth microdilution method
Staphylococcus aureus [18] = assay: Antibacterial activity against aminoglycoside-resistant Staphylococcus aureus expressing APH(2'') + AAC(6') by broth microdilution method; format: functional; how it was run: as §3
Escherichia coli [19] = assay: Antibacterial activity against aminoglycoside-resistant Escherichia coli expressing armA methylase by broth microdilution method; format: functional; how it was run: as §3
Pseudomonas aeruginosa [20] = assay: Antibacterial activity against wild type Pseudomonas aeruginosa expressing efflux pump by broth microdilution method; format: functional
How it was run: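 MIC was determined by CLSI broth microdilution, read in μg/ml. The strain came from a 25-strain screening panel with diverse aminoglycoside resistance mechanisms. The panel included strains with changes in permeability or efflux, key aminoglycoside-modifying enzymes and an armA methyltransferase strain.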

Acinetobacter baumannii [21] = assay: Antibacterial activity against Acinetobacter baumannii ATCC 19606 by broth microdilution method; format: functional; details: ATCC 19606 = CIP 70.34 = JCM 6841; how it was run: as §3
Klebsiella pneumoniae = assay: Antibacterial activity against Klebsiella pneumoniae ATCC 10031 by broth microdilution method; format: functional; how it was run: as §3
Escherichia coli [22] = assay: Antibacterial activity against Escherichia coli ATCC 25922 by broth microdilution method; format: functional; how it was run: as §3
Pseudomonas aeruginosa [23] = assay: Antibacterial activity against Pseudomonas aeruginosa expressing ANT(4')-2 by broth microdilution method; format: functional; how it was run: as §3
Serratia marcescens = assay: Antibacterial activity against aminoglycoside-resistant Serratia marcescens expressing ANT(2''), AAC(6') by broth microdilution method; format: functional; how it was run: as §3
[24] = test system: Acinetobacter calcoaceticus; assay: Antibacterial activity against aminoglycoside-resistant Acinetobacter calcoaceticus expressing AAC(6')-1 by broth microdilution method; format: functional; how it was run: as §2

MIC50 (Serratia sp.): > 32 µg/mL
MIC50 (Acinetobacter sp.): > 32 µg/mL
MIC90 (Acinetobacter sp.): > 32 µg/mL
MIC50 [1]: > 32 µg/mL
MIC50 (Klebsiella sp.): > 32 µg/mL
MIC90 (Klebsiella sp.): > 32 µg/mL
MIC50 (Proteus mirabilis): 0.125 µg/mL (≈ 0.234 µM)
MIC90 (Proteus mirabilis): > 32 µg/mL
MIC50 (Escherichia coli [2]): > 32 µg/mL
MIC90 (Escherichia coli [2]): > 32 µg/mL
MIC50 (Citrobacter): 1 µg/mL (≈ 1.87 µM)
MIC50 (Enterobacter sp.): > 32 µg/mL
MIC90 (Enterobacter sp.): > 32 µg/mL
MIC50 (Pseudomonas aeruginosa [3]): 16 µg/mL (≈ 29.9 µM)
MIC90 (Pseudomonas aeruginosa [3]): > 32 µg/mL
Structure (SMILES): Nc1nc(/C(=N/O)C(=O)N[C@@H]2C(=O)N3C(C(=O)O)=C(/C=C4\CCN([C@@H]5CCNC5)C4=O)CS[C@H]23)ns1 [CEFTOBIPROLE]

Structure (SMILES): C[C@@H](O)[C@H]1C(=O)N2C(C(=O)O)=C(SCCNC=N)C[C@H]12 [IMIPENEM ANHYDROUS]
MIC50 (Serratia sp.): 1 µg/mL (≈ 3.34 µM)
MIC50 (Acinetobacter sp.): 2 µg/mL (≈ 6.68 µM)
MIC90 (Acinetobacter sp.): > 16 µg/mL
MIC50 [1]: 1 µg/mL (≈ 3.34 µM)
MIC50 (Klebsiella sp.): 0.25 µg/mL (≈ 0.835 µM)
MIC90 (Klebsiella sp.): > 16 µg/mL
MIC50 (Proteus mirabilis): 4 µg/mL (≈ 13.4 µM)
MIC90 (Proteus mirabilis): 8 µg/mL (≈ 26.7 µM)
MIC50 (Escherichia coli [2]): 0.125 µg/mL (≈ 0.418 µM)
MIC90 (Escherichia coli [2]): 0.25 µg/mL (≈ 0.835 µM)
MIC50 (Citrobacter): 0.5 µg/mL (≈ 1.67 µM)
MIC50 (Enterobacter sp.): 1 µg/mL (≈ 3.34 µM)
MIC90 (Enterobacter sp.): 4 µg/mL (≈ 13.4 µM)
MIC50 (Pseudomonas aeruginosa [3]): 4 µg/mL (≈ 13.4 µM)
MIC90 (Pseudomonas aeruginosa [3]): 16 µg/mL (≈ 53.4 µM)

Structure (SMILES): CN[C@@H]1[C@@H](O)[C@@H](O[C@@H]2[C@@H](O)[C@H](O[C@H]3OC(CN)=CC[C@H]3N)[C@@H](N)C[C@H]2N)OC[C@]1(C)O [SISOMICIN]
MIC (Staphylococcus aureus [4]): 0.5 µg/mL (≈ 1.12 µM)
MIC (Escherichia coli [5]): 0.25 µg/mL (≈ 0.559 µM)
MIC (Pseudomonas aeruginosa [6]): 0.5 µg/mL (≈ 1.12 µM)
MIC (Escherichia coli [7]): 64 µg/mL (≈ 143 µM)
MIC (Escherichia coli [8]): 32 µg/mL (≈ 71.5 µM)
MIC (Staphylococcus aureus [9]): 0.25 µg/mL (≈ 0.559 µM)
MIC (Acinetobacter): 0.5 µg/mL (≈ 1.12 µM)
MIC (Pseudomonas aeruginosa [10]): 1 µg/mL (≈ 2.23 µM)
MIC (Pseudomonas aeruginosa [11]): 0.125 µg/mL (≈ 0.279 µM)
MIC (Staphylococcus aureus [12]): 1 µg/mL (≈ 2.23 µM)
MIC (Acinetobacter baumannii [13]): 0.5 µg/mL (≈ 1.12 µM)
MIC (Providencia stuartii): 64 µg/mL (≈ 143 µM)
MIC (Escherichia coli [14]): > 64 µg/mL
MIC (Pseudomonas aeruginosa [15]): 32 µg/mL (≈ 71.5 µM)
MIC (Pseudomonas aeruginosa [16]): 32 µg/mL (≈ 71.5 µM)
MIC (Escherichia coli [17]): 32 µg/mL (≈ 71.5 µM)
MIC (Staphylococcus aureus [18]): > 64 µg/mL
MIC (Escherichia coli [19]): > 64 µg/mL
MIC (Pseudomonas aeruginosa [20]): 1 µg/mL (≈ 2.23 µM)
MIC (Acinetobacter baumannii [21]): 8 µg/mL (≈ 17.9 µM)
MIC (Klebsiella pneumoniae): 0.25 µg/mL (≈ 0.559 µM)
MIC (Escherichia coli [22]): 0.5 µg/mL (≈ 1.12 µM)
MIC (Pseudomonas aeruginosa [23]): 1 µg/mL (≈ 2.23 µM)
MIC (Serratia marcescens): 8 µg/mL (≈ 17.9 µM)
MIC [24]: 32 µg/mL (≈ 71.5 µM)
